# In paper PMC4171190 (Fitoterapia, 2014):
# Like-named read-outs stand apart in the source and are kept apart here. Marks after values point to notes of the source that are not given here.
# Experiments:
# alpha7 nAChR = alpha7 nAChR (Rattus norvegicus, UniProt Q05941); experiment: [3H]-MLA displacement from rat hippocampal membranes; format: binding
# [1] = test system: LPS stimulated BV2 microglia; experiment: Inhibition of TNF-alpha release from LPS stimulated BV2 microglia; format: cell-based, murine; details: flavonoid alone; 10μg/ml LPS 24h
# In short: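 Murine BV2 cells seeded at 5×10^5 cells/well in 24-well plates, adhered overnight, then given 1h serum-free pretreatment with test compound (±10μM MLA or 1μM nicotine) before 10μg/ml LPS for 24h. Supernatants frozen, then assayed by mouse TNF-alpha ELISA. Release expressed as % of LPS alone, normalised to resazurin viability when groups differed. Sigmoidal fits, fixed vs variable slope compared by F-test.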
# [2] = test system: LPS stimulated BV2 microglia; experiment: Inhibition of NO release from LPS stimulated BV2 microglia; format: cell-based, murine
# In short: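 BV2 murine microglia (DMEM/F-12, 10% FBS, 37°C, 5% CO2) trypsinised, seeded 5×10^5 cells/well in 24-well plates, adhered overnight. Pretreated 1h serum-free with test compound (±10μM MLA or 1μM nicotine), then 10μg/ml LPS for 24h. Supernatant nitrite read immediately by Griess, A550, against NaNO2 standard. Expressed as % of LPS alone; sigmoidal fits, fixed vs variable slope compared by F-test.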
# [3] = biological target: nicotinic binding sites on BV2 membranes; experiment: [3H]-epibatidine saturation binding on BV2 membranes; design: species or system murine; details: read-out: Kd, saturation binding; BV2 microglia membranes
# [4] = IC50 [3H]-MLA displacement, rat hippocampal membranes, 2nM [3H]-MLA
# [5] = pIC50 [3H]-MLA displacement, rat hippocampal membranes, 2nM [3H]-MLA
# Sequence of alpha7 nAChR (Q05941 23-502): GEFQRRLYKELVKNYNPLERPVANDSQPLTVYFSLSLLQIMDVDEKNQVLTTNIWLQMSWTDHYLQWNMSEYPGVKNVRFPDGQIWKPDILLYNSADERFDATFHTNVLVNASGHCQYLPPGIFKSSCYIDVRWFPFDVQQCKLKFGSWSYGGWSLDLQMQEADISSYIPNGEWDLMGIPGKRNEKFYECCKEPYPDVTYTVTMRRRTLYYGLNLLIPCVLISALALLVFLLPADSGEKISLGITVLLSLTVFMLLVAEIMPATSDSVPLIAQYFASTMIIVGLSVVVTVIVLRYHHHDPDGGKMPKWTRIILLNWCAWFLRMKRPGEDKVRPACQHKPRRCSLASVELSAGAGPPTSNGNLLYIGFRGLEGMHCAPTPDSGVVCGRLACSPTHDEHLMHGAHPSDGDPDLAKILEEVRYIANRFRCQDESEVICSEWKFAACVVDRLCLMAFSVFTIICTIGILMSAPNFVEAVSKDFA
smiles,measurement,setting,value
O=c1c(O[C@@H]2O[C@H](CO)[C@@H](O)[C@H](O)[C@H]2O)c(-c2ccc(O)cc2)oc2cc(O)cc(O)c12 [Astragalin],IC50,alpha7 nAChR; [4],496 µM
O=c1cc(-c2ccccc2)oc2cc(O)c(O)c(O)c12 [Baicalein],IC50,alpha7 nAChR; [4],66.1 µM
O=c1c(-c2ccc(O)cc2)coc2cc(O[C@@H]3O[C@H](CO)[C@@H](O)[C@H](O)[C@H]3O)ccc12 [Daidzin],IC50,alpha7 nAChR; [4],120 µM
O=c1c(O[C@@H]2O[C@H](CO)[C@@H](O)[C@H](O)[C@H]2O)c(-c2ccc(O)c(O)c2)oc2cc(O)cc(O)c12 [Isoquercitrin],IC50,alpha7 nAChR; [5],21.5 µM
COc1cc(-c2oc3cc(O)cc(O)c3c(=O)c2O)ccc1O [Isorhamnetin],IC50,alpha7 nAChR; [4],46.5 µM
same,IC50,alpha7 nAChR; [5],46.6 µM
COc1cc(-c2[o+]c3cc(O)cc(O)c3cc2O)cc(OC)c1O [Malvidin],IC50,alpha7 nAChR,90 µM
COc1cc(-c2[o+]c3cc(O)cc(O)c3cc2O[C@@H]2O[C@H](CO)[C@@H](O)[C@H](O)[C@H]2O)cc(O)c1O [Petunidin-3-glucoside],pIC50 [3H]-MLA displacement,"alpha7 nAChR; rat hippocampal membranes, 2nM [3H]-MLA",2.464 ± 0.95
same,IC50,"alpha7 nAChR; read-out: IC50 [3H]-MLA displacement, rat hippocampal membranes, 2nM [3H]-MLA",3430 µM
O=c1c(O)c(-c2ccc(O)c(O)c2)oc2cc(O)c(O)c(O)c12 [Quercetagetin],IC50,alpha7 nAChR,14.3 µM
O=c1c(O)c(-c2ccc(O)c(O)c2)oc2cc(O)cc(O)c12 [Quercetin],IC50,alpha7 nAChR; [4],11.4 µM
same,IC50,alpha7 nAChR; [5],11.5 µM
COc1cc(O)c2c(=O)c(O)c(-c3ccc(O)c(O)c3)oc2c1 [Rhamnetin],"Hill slope, inhibition of TNF-alpha release",[1],-3.5 ± 4.1
same,IC50,alpha7 nAChR; [5],1.11 µM
COc1cc(O)c2c(c1)O[C@H](c1ccc(O)cc1)CC2=O [Sakuranetin],"Hill slope, inhibition of TNF-alpha release",[1],-1.0 ^**
same,effect of added MLA on anti-inflammatory properties (NO and TNF-alpha release),"[2]; addition of MLA, LPS stimulated BV2",no effect
same,"Hill slope, inhibition of NO release","[2]; flavonoid alone, 10μg/ml LPS 24h",-1.0 ^**
O=c1c(O)c(-c2ccc(O[C@@H]3O[C@H](CO)[C@@H](O)[C@H](O)[C@H]3O)c(O)c2)oc2cc(O)cc(O)c12 [Spiraeoside],IC50,alpha7 nAChR; [4],8.35 µM
COc1ccc(-c2oc3cc(O)cc(O)c3c(=O)c2O)cc1O [Tamarixetin],IC50,alpha7 nAChR; [4],238 µM
Clc1ccc(C2CC3CCC2N3)cn1 (centres unmarked) [[^3H]-epibatidine],Kd,[3],6.5 nM
"CN1CCC[C@H]1c1cccnc1 [nicotine, (-)-nicotine]",effect alone on LPS induced release of inflammatory mediators,"[2]; 1μM, alone",no effect alone
same,effect of mecamylamine on inhibition of NO release,[2]; 10μM mecamylamine,blocked
same,maximal inhibition of LPS elicited release of NO,"[2]; 1h pretreatment, 10μg/ml LPS 24h",~20%
